Consider two molecules from ChEMBL document CHEMBL1125014, “Synthesis and structure-activity relationships of new 9-N-alkyl derivatives of 9(S)-erythromycylamine” (1990).

Experiment [1] deals with Mus musculus. Nature of the experiment: ED50 value was measured by sc administration against streptococcus pneumoniae infection in mice (in vivo, in experiment 2). Type of experiment: functional. An outline of the steps:
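Infected mice were dosed orally or subcutaneously at 1 and 5 h postinfection, 0.25 mL of antibiotic solution in 10% aqueous ethanol per dose. Tartaric acid was added where needed for solubility. Several dose concentrations were tested to give the ED50.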

In experiment [2] the test system is Rattus norvegicus. The experiment in a line: Plasma concentration in rats was determined by subcutaneous administration, 20 mg/kg at 5 min. Type of experiment: functional, organism-based. Also on record: dose 20 mg/kg. An outline of the steps:
(§1)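 Peripheral plasma antibiotic levels in rats given 20 mg/kg orally or subcutaneously. Plasma was sampled at timed points after dosing. Levels were measured by microbiological agar assay with Micrococcus luteus seeded in Antibiotic Media 1, reading zone sizes, and were calculated from a standard curve for the appropriate compound. Each value is the average of three rats per time point, in μg/mL.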

Experiment [3] deals with Mus musculus. Nature of the experiment: Plasma concentration in mice was determined by oral administration, 20 mg/kg at 4 h. Type of experiment: functional, organism-based. Details: dose 20 mg/kg. The procedure, abridged:
(§2)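 Mice given 20 mg/kg orally or subcutaneously; peripheral plasma sampled at 5, 20 and 40 min and at 1, 2 and 4 h after dosing. Microbiological assay used Micrococcus luteus seeded in Antibiotic Medium 1, with zone sizes converted by the compound's own standard curve. Each value is the average of five mice per time point.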

In experiment [4] the test system is Mus musculus. Nature of the experiment: Plasma concentration in mice was determined by oral administration, 20 mg/kg at 2 h. Details: dose 20 mg/kg. The class given is functional, organism-based. The procedure, abridged:
as §2

Experiment [5] deals with Mus musculus. Nature of the experiment: Plasma concentration in mice was determined by oral administration, 20 mg/kg at 1 h. The class given is functional, organism-based. Details: dose 20 mg/kg. The procedure, abridged:
as §2

Experiment [6] is filed under the species Rattus norvegicus.
Experiment [7] relates to Rattus norvegicus. The experiment in a line: Plasma concentration in rats was determined by oral administration, 20 mg/kg at 2 hr. Type of experiment: functional, organism-based. Details: dose 20 mg/kg. The procedure, abridged:
as §1

The species named for experiment [8] is Rattus norvegicus. Nature of the experiment: Fluid concentration in serum was determined in rats at 6 hr. Type of experiment: functional. The procedure, abridged: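 Rats dosed by gavage at 20 mg/kg; lung, liver, kidney, urine and serum sampled at 0.5, 1, 2, 4 and 6 h after dosing. Antibiotic measured by microbiological assay with Micrococcus luteus seeded in Antibiotic Medium 1. Zone sizes were read against the standard curve for the same compound. Each value is the average of three rats per time point.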

As to `CCCN[C@@H]1[C@H](C)[C@@H](O)[C@](C)(O)[C@@H](CC)OC(=O)[C@H](C)[C@@H](OC2CC(C)(OC)C(O)C(C)O2)[C@H](C)[C@@H](OC2OC(C)CC(N(C)C)C2O)[C@](C)(O)C[C@H]1C` (stereo partly drawn), the ED50 with Mus musculus [1] was found to be 2.1 mg/kg. Moreover, the Plasma concentration in the experiment on Rattus norvegicus [2] amounted to 0.04 µg/mL; in the experiment with Mus musculus [3], 0.06 µg/mL; in the experiment with Mus musculus [4], 0.07 µg/mL; with Mus musculus [5], 0.08 µg/mL; in the experiment listed under Rattus norvegicus [6], 0.28 µg/mL.

In the experiment with Rattus norvegicus [7], `CC[C@H]1OC(=O)[C@H](C)[C@@H](O[C@H]2C[C@@](C)(OC)[C@@H](O)[C@H](C)O2)[C@H](C)[C@@H](O[C@@H]2O[C@H](C)C[C@H](N(C)C)[C@H]2O)[C@](C)(O)C[C@@H](C)C(=O)[C@H](C)[C@@H](O)[C@]1(C)O` [ERYTHROMYCIN] returned a Plasma concentration of 0.03 µg/mL. The molecule further displayed an Activity in the experiment filed under Rattus norvegicus [8] of 0 µg/mL.

In general, ED50 refers to the dose at which the effect has come halfway, by size or by number of responders. Lower therefore signals an effect at a small dose.
